Data as given in ChEMBL document CHEMBL5724801, “EUbOPEN Chemogenomics Library - Multiplex” (2024).
Values joined by “and” are separate entries in the source; they are usually repeats but may differ in a detail not shown here. Equal values may be shown once.

What was measured:
Assay type in all cases: toxicity, cell-based
Fibroblast = assay: Multiplex assay against human fibroblast
In short: (§1)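 Cells stained live at seeding with Hoechst33342, BioTracker Green Microtubule Cytoskeleton Dye, MitoTracker Red and Annexin V Alexa Fluor 680 were imaged on a CQ1 microscope at 37°C and 5% CO2 after compound addition. Their classification by CellPathfinder machine-learning gating ran from Hoechst high-intensity objects versus normal cells, to healthy, pyknosed or fragmented nuclei among normal cells, to mitotic or apoptotic among pyknosed cells. Tubulin, mitochondrial-mass and membrane-permeability phenotypes are per cents of healthy-nucleus cells.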

HEK-293T = assay: Multiplex assay against HEK293T; conditions: human; in short: as §1
U2OS = assay: Multiplex assay against U2OS; conditions: human; in short: as §1
[1] = 12 h, 1 µM, compound concentration 1 uM
[2] = 12 h, 10 µM, compound concentration 10 uM
[3] = 24 h, 1 µM, compound concentration 1 uM
[4] = 24 h, 10 µM, compound concentration 10 uM
[5] = 48 h, 1 µM, compound concentration 1 uM
[6] = 48 h, 10 µM, compound concentration 10 uM

## CCc1nn2c(C)cc(C)nc2c1Cc1ccc(-c2nnc(C3CCNCC3)o2)cc1
Fibroblast; [1]
  Population Apoptotic (%): 34% and 45%
  Population Fragmented Nuclei (%): 17% and 19%
  Population Healthy Nuclei (%): 63% and 46%
  Population Hoechst High Intensity Objects (%): 2% and 6%
  Population Membrane Permeable-Phenotype (%): 2%
  Population Mitochondria Different-Phenotype (%): 5% and 13%
  Population Mitotic Cells (%): 65% and 54%
  Population Normal (%): 97% and 93%
  Population Pyknosed Nuclei (%): 19% and 33%
  Population Tubulin-Different-Phenotype (%): 35% and 62%
  Total Cell Count: 153 and 167
Fibroblast; [2]
  Population Fragmented Nuclei (%): 19% and 38%
  Population Healthy Nuclei (%): 62% and 44%
  Population Hoechst High Intensity Objects (%): 5% and 3%
  Population Membrane Permeable-Phenotype (%): 0% and 5%
  Population Mitochondria Different-Phenotype (%): 19% and 14%
  Population Mitotic Cells (%): 48% and 85%
  Population Normal (%): 94% and 96%
  Population Pyknosed Nuclei (%): 18% and 17%
  Population Tubulin-Different-Phenotype (%): 72% and 79%
  Total Cell Count: 188 and 162
Fibroblast; [3]
  Population Apoptotic (%): 52% and 56%
  Population Fragmented Nuclei (%): 17% and 26%
  Population Healthy Nuclei (%): 68% and 49%
  Population Hoechst High Intensity Objects (%): 1% and 7%
  Population Membrane Permeable-Phenotype (%): 0% and 6%
  Population Mitotic Cells (%): 47% and 43%
  Population Normal (%): 98% and 92%
  Population Pyknosed Nuclei (%): 13% and 23%
  Population Tubulin-Different-Phenotype (%): 35% and 65%
  Total Cell Count: 153 and 177
Fibroblast; [4]
  Population Apoptotic (%): 53% and 56%
  Population Fragmented Nuclei (%): 17% and 40%
  Population Healthy Nuclei (%): 64% and 42%
  Population Hoechst High Intensity Objects (%): 9% and 3%
  Population Membrane Permeable-Phenotype (%): 0% and 11%
  Population Mitochondria Different-Phenotype (%): 22% and 16%
  Population Mitotic Cells (%): 46% and 44%
  Population Normal (%): 90% and 96%
  Population Pyknosed Nuclei (%): 17%
  Population Tubulin-Different-Phenotype (%): 79% and 80%
  Total Cell Count: 185 and 151
Fibroblast; [5]
  Population Apoptotic (%): 76% and 62%
  Population Fragmented Nuclei (%): 21% and 30%
  Population Healthy Nuclei (%): 70% and 54%
  Population Hoechst High Intensity Objects (%): 4%
  Population Membrane Permeable-Phenotype (%): 1% and 3%
  Population Mitochondria Different-Phenotype (%): 2% and 12%
  Population Mitotic Cells (%): 23% and 37%
  Population Normal (%): 95%
  Population Pyknosed Nuclei (%): 7% and 14%
  Population Tubulin-Different-Phenotype (%): 32% and 54%
  Total Cell Count: 172 and 168
Fibroblast; [6]
  Population Apoptotic (%): 84% and 54%
  Population Fragmented Nuclei (%): 23% and 45%
  Population Healthy Nuclei (%): 62% and 47%
  Population Hoechst High Intensity Objects (%): 9% and 2%
  Population Membrane Permeable-Phenotype (%): 0% and 2%
  Population Mitochondria Different-Phenotype (%): 16% and 17%
  Population Mitotic Cells (%): 15% and 45%
  Population Normal (%): 90% and 97%
  Population Pyknosed Nuclei (%): 13% and 7%
  Population Tubulin-Different-Phenotype (%): 73% and 78%
  Total Cell Count: 208 and 161
HEK-293T; [1]
  Population Apoptotic (%): 35% and 51%
  Population Fragmented Nuclei (%): 9% and 7%
  Population Healthy Nuclei (%): 80% and 78%
  Population Hoechst High Intensity Objects (%): 7% and 5%
  Population Membrane Permeable-Phenotype (%): 0%
  Population Mitochondria Different-Phenotype (%): 54% and 62%
  Population Mitotic Cells (%): 64% and 48%
  Population Normal (%): 92% and 94%
  Population Pyknosed Nuclei (%): 10% and 13%
  Population Tubulin-Different-Phenotype (%): 37% and 19%
  Total Cell Count: 401 and 395
HEK-293T; [2]
  Population Apoptotic (%): 63% and 56%
  Population Fragmented Nuclei (%): 6% and 4%
  Population Healthy Nuclei (%): 68% and 78%
  Population Hoechst High Intensity Objects (%): 11% and 12%
  Population Membrane Permeable-Phenotype (%): 0%
  Population Mitochondria Different-Phenotype (%): 85% and 86%
  Population Mitotic Cells (%): 36% and 43%
  Population Normal (%): 88% and 87%
  Population Pyknosed Nuclei (%): 25% and 17%
  Population Tubulin-Different-Phenotype (%): 65% and 48%
  Total Cell Count: 319 and 293
HEK-293T; [3]
  Population Apoptotic (%): 44% and 34%
  Population Fragmented Nuclei (%): 10% and 7%
  Population Healthy Nuclei (%): 76% and 78%
  Population Hoechst High Intensity Objects (%): 4% and 5%
  Population Membrane Permeable-Phenotype (%): 0%
  Population Mitochondria Different-Phenotype (%): 36% and 50%
  Population Mitotic Cells (%): 55% and 65%
  Population Normal (%): 95% and 94%
  Population Pyknosed Nuclei (%): 13%
  Population Tubulin-Different-Phenotype (%): 23% and 19%
  Total Cell Count: 529 and 542
HEK-293T; [4]
  Population Apoptotic (%): 69% and 41%
  Population Fragmented Nuclei (%): 11% and 10%
  Population Healthy Nuclei (%): 72% and 77%
  Population Hoechst High Intensity Objects (%): 5% and 7%
  Population Membrane Permeable-Phenotype (%): 0%
  Population Mitochondria Different-Phenotype (%): 73% and 78%
  Population Mitotic Cells (%): 30% and 58%
  Population Normal (%): 94% and 92%
  Population Pyknosed Nuclei (%): 15% and 11%
  Population Tubulin-Different-Phenotype (%): 50% and 45%
  Total Cell Count: 448 and 389
HEK-293T; [5]
  Population Apoptotic (%): 28% and 32%
  Population Fragmented Nuclei (%): 12% and 11%
  Population Healthy Nuclei (%): 79% and 83%
  Population Hoechst High Intensity Objects (%): 2% and 5%
  Population Membrane Permeable-Phenotype (%): 0%
  Population Mitochondria Different-Phenotype (%): 25% and 24%
  Population Mitotic Cells (%): 71% and 67%
  Population Normal (%): 97% and 94%
  Population Pyknosed Nuclei (%): 8% and 5%
  Population Tubulin-Different-Phenotype (%): 15% and 10%
  Total Cell Count: 842 and 829
HEK-293T; [6]
  Population Apoptotic (%): 54% and 50%
  Population Fragmented Nuclei (%): 14% and 12%
  Population Healthy Nuclei (%): 72% and 80%
  Population Hoechst High Intensity Objects (%): 4% and 3%
  Population Membrane Permeable-Phenotype (%): 0%
  Population Mitochondria Different-Phenotype (%): 59% and 56%
  Population Mitotic Cells (%): 45% and 50%
  Population Normal (%): 95% and 96%
  Population Pyknosed Nuclei (%): 13% and 6%
  Population Tubulin-Different-Phenotype (%): 32% and 26%
  Total Cell Count: 517 and 607
U2OS; [1]
  Population Apoptotic (%): 42% and 85%
  Population Healthy Nuclei (%): 60% and 84%
  Population Hoechst High Intensity Objects (%): 3% and 2%
  Population Membrane Permeable-Phenotype (%): 12% and 14%
  Population Mitochondria Different-Phenotype (%): 10% and 17%
  Population Normal (%): 96% and 97%
  Population Pyknosed Nuclei (%): 10% and 6%
  Population Tubulin-Different-Phenotype (%): 11% and 4%
  Total Cell Count: 251 and 110
U2OS; [2]
  Population Apoptotic (%): 68% and 77%
  Population Fragmented Nuclei (%): 24% and 8%
  Population Healthy Nuclei (%): 55% and 76%
  Population Hoechst High Intensity Objects (%): 5% and 2%
  Population Membrane Permeable-Phenotype (%): 26% and 30%
  Population Mitochondria Different-Phenotype (%): 43% and 62%
  Population Mitotic Cells (%): 31% and 22%
  Population Normal (%): 94% and 97%
  Population Pyknosed Nuclei (%): 20% and 14%
  Population Tubulin-Different-Phenotype (%): 28% and 44%
  Total Cell Count: 214 and 129
U2OS; [3]
  Population Apoptotic (%): 80% and 87%
  Population Fragmented Nuclei (%): 26% and 13%
  Population Healthy Nuclei (%): 63% and 80%
  Population Hoechst High Intensity Objects (%): 2% and 3%
  Population Membrane Permeable-Phenotype (%): 4% and 7%
  Population Mitochondria Different-Phenotype (%): 6% and 12%
  Population Mitotic Cells (%): 20% and 12%
  Population Normal (%): 97% and 96%
  Population Pyknosed Nuclei (%): 10% and 6%
  Population Tubulin-Different-Phenotype (%): 3%
  Total Cell Count: 296 and 130
U2OS; [4]
  Population Apoptotic (%): 77% and 71%
  Population Fragmented Nuclei (%): 24% and 15%
  Population Healthy Nuclei (%): 55% and 71%
  Population Hoechst High Intensity Objects (%): 3%
  Population Membrane Permeable-Phenotype (%): 9% and 16%
  Population Mitochondria Different-Phenotype (%): 40% and 61%
  Population Mitotic Cells (%): 22% and 28%
  Population Normal (%): 96%
  Population Pyknosed Nuclei (%): 19% and 13%
  Total Cell Count: 236 and 163
U2OS; [5]
  Population Apoptotic (%): 90% and 85%
  Population Fragmented Nuclei (%): 17% and 12%
  Population Healthy Nuclei (%): 71% and 72%
  Population Hoechst High Intensity Objects (%): 2%
  Population Membrane Permeable-Phenotype (%): 6% and 7%
  Population Mitochondria Different-Phenotype (%): 2% and 6%
  Population Mitotic Cells (%): 10% and 14%
  Population Normal (%): 97%
  Population Pyknosed Nuclei (%): 10% and 14%
  Population Tubulin-Different-Phenotype (%): 4%
  Total Cell Count: 376 and 187
U2OS; [6]
  Population Apoptotic (%): 82% and 75%
  Population Fragmented Nuclei (%): 24% and 12%
  Population Healthy Nuclei (%): 55% and 71%
  Population Hoechst High Intensity Objects (%): 2%
  Population Membrane Permeable-Phenotype (%): 10% and 22%
  Population Mitochondria Different-Phenotype (%): 29% and 31%
  Population Mitotic Cells (%): 17% and 24%
  Population Normal (%): 97%
  Population Pyknosed Nuclei (%): 19% and 15%
  Total Cell Count: 290 and 219
